Biological target: T1, Sodium- and chloride-dependent GABA transporter 2 (Mus musculus, UniProt P31649)
T1 sequence (P31649 whole entry): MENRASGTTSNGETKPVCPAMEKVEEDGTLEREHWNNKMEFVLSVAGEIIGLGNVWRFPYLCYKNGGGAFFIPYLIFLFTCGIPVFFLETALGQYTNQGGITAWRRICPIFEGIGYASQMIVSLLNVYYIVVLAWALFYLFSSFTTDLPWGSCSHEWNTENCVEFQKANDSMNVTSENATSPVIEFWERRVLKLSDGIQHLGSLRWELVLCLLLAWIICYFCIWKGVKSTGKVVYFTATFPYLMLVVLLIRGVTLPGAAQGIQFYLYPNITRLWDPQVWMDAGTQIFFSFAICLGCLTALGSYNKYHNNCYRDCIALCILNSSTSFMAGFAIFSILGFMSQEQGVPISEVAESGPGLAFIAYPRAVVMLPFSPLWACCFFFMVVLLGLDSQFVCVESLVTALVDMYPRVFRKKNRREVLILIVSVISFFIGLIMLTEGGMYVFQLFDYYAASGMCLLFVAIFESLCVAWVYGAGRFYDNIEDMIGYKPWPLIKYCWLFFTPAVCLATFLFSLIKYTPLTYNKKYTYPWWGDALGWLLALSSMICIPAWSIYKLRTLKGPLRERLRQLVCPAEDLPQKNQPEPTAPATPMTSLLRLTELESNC
Experiment: Inhibition of mouse GAT2 expressed in HEK293 cells assessed as decrease in [3H]GABA uptake preincubated for 25 mins followed by [3H]GABA addition measured after 10 mins by liquid scintillation counting analysis
Method in brief: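 [³H]GABA uptake assay in HEK cells expressing the mGAT subtype named in the line, run in triplicate. Potencies are given as pIC₅₀ ± SEM. No SEM is given where only one triplicate measurement was made. Where 100 µM test compound left uptake at or above 50% (pIC₅₀ ≤ 4.00), the percent remaining [³H]GABA uptake at 100 µM is reported instead.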

Row | IC50 | Compound
1 | 33.9 µM | COc1ccc(C(CC#CCN2CCCC(C(=O)O)C2)(c2ccc(OC)cc2)c2ccc(OC)cc2)cc1 (centres undefined)
2 | 41.7 µM | COc1ccc(C(C#CCN2CCCC(C(=O)O)C2)(c2ccc(OC)cc2)c2ccc3c(c2)OCO3)cc1 (centres undefined)
3 | 35.5 µM | COc1ccc(C(C#CCCN2CCCC(C(=O)O)C2)(c2ccc(OC)cc2)c2ccc(OC)cc2)cc1 (centres undefined)
4 | 32.4 µM | COc1ccc(C(OCCN2CCCC(C(=O)O)C2)(c2ccc(OC)cc2C)c2ccc(OC)cc2C)cc1 (centres undefined)

From BindingDB's records for doi:10.1016/j.bmc.2018.05.049 (2018)
